Only some compounds are listed: those with a hit (about 1.2% of all), similar ones and a draw of the others.
procasp7 counter: procaspase-7 activators, primary screen, counter-screen for procaspase-3 activator project, biochemical, absorbance, HTS, human. recombinant procaspase-7, Ac-DEVD-pNA absorbance 405 nm; D23A/D198A/D206A triple mutant, cannot self-cleave; scale: DMSO 0, 5 µM enzyme 100. AID 463210, 2010. actives 0.093% (n = 330,000). activation, % at 8.5 µM. Caspase-7 (Homo sapiens), P55210;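 active means percent activation above the screen-wide mean plus 3 SD, cut at about 25% in these data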
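Assay system: Uncleavable procaspase-7 mutant enzyme | Input: 2 µM procaspase-7 mutant as dispensed | Timing: 1 h compound preincubation, 2 h substrate cleavage, 25 °C | Repeats: One well per compound | Control set: DMSO wells as 0%, DMSO with 5 µM added PC-7 as 100% | Technique: Epi-absorbance of released pNA at 405 nm, two timepoints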
IDE cell inh: human IDE inhibitors in live cells, primary screen, fluorescence polarization, HEK cells, FAbetaB substrate. actives 0.41% (n = 320,000). inhibition, % at 5.59 µM. Insulin-degrading enzyme (Homo sapiens), P14735. FAbetaB cleavage;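 active means percent inhibition above the average of all tested compounds plus 3 SD, set per screening campaign, cut at about 16% in these data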;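 further: IDE supplied by intact live HEK cells; FP after avidin binding of uncleaved biotin substrate so inhibition keeps polarization high; 0% = DMSO wells and 100% = 60 µM reference IDE inhibitor Ii1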
Target sequence (P14735 whole entry, looked up): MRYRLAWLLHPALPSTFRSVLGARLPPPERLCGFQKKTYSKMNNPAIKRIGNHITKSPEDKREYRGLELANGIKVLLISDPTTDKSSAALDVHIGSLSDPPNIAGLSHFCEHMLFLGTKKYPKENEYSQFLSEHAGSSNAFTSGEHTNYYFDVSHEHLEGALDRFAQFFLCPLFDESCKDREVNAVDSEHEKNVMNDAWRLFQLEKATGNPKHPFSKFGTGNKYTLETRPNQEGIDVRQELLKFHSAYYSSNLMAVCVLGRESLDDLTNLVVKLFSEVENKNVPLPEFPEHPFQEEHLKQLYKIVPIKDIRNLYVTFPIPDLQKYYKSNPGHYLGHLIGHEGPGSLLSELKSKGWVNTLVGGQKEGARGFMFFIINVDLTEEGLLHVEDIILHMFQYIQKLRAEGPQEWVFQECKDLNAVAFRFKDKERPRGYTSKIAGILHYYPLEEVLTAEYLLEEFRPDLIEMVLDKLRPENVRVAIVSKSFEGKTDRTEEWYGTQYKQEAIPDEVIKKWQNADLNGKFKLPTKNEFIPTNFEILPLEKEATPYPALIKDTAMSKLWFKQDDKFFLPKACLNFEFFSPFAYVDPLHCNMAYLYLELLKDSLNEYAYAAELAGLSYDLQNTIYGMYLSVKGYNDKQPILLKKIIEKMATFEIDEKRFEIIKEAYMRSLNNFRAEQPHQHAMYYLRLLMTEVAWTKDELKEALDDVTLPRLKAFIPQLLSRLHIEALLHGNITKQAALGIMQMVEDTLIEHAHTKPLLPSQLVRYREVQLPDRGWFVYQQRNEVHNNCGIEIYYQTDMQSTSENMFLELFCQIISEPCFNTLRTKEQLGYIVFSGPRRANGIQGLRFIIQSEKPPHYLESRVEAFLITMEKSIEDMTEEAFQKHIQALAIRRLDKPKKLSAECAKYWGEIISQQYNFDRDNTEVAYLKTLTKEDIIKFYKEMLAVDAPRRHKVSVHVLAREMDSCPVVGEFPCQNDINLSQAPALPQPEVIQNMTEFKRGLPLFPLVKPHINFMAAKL
TPT1 inhibitor: Candida albicans TPT1 enzyme inhibitors, primary screen, biochemical, fluorescence polarization. recombinant caTPT1, FP RNA substrate dephosphorylation. inhibition, % at 5 µM. actives 0.81% (n = 300,000). AID 1962, 2009;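 active means inhibition above the mean of all tested compounds plus 3 SD, set per screening campaign, cut at about 24% in these data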;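 further: plate controls were DMSO alone for no effect and ferristatin control at 100 nM for full effect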
procasp3 activ: activators of human procaspase-3 D3A mutant, primary screen, biochemical, absorbance, PC-3 D3A mutant, single concentration; Caspase-3 (Homo sapiens), P42574; recombinant procaspase-3 D3A, Ac-DEVD-pNA absorbance 405 nm; activation, % at 8.5 µM; actives 0.11% (n = 330,000);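 active means activation above the mean of all tested compounds plus 3 SD, cut at about 21% in these data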;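 further: 0% = DMSO alone and 100% = DMSO wells spiked with extra 5 µM PC-3 D3A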
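Assay system: Autoprocessing-dead procaspase-3 D3A mutant enzyme; also added: Ac-DEVD-pNA; doses: one concentration, 8.5 µM nominal, 0.8% DMSO; times: 1 h compound preincubation, 2 h substrate hydrolysis at 25 °C; technique: 405 nm absorbance of p-nitroaniline, reads at 0 and 120 min; measure: % activation between DMSO and enzyme-spiked controls; repeats: single replicate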
IDE cell activ: human IDE activators in live cells, primary screen, fluorescence polarization, HEK cells, FAbeta-B substrate | Insulin-degrading enzyme (Homo sapiens), P14735 | FAbeta-B cleavage; 0% vehicle, 100% cell-free pure enzyme wells | activation, % at 5.96 µM | actives 0.073% (n = 340,000) | AID 493087, 2011;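 active means activation above the mean of all tested compounds plus 3 SD, set per screening campaign, cut at about 17% in these data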
caTPT1 confirm: Candida albicans TPT1 inhibitors, confirmation, biochemical, fluorescence polarization, triplicate. shares compounds with TPT1 inhibitor. recombinant caTPT1, RNase T1 coupled. inhibition, % at 5 µM. actives 74% (n = 2,400). AID 2149, 2009;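 active means inhibition above the primary screen limit, the mean inhibition of all tested compounds plus 3 SD, cut at about 25% in these data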
RNase T1 inh: RNase T1 inhibitors, counter-screen for TPT1 inhibitor project, biochemical, fluorescence polarization | actives 83% (n = 2,400) | AID 2153, 2009 | RNase T1 cleavage, 1536-well | shares compounds with TPT1 inhibitor | inhibition, % at 5 µM;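 active means inhibition above the solvent-only control well mean plus 3 SD, limit set per screening run, cut at about 23% in these data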;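 further: plate controls were DMSO wells with enzyme for no effect and wells without RNase T1 for full effect; inhibitors block cleavage so intact labeled substrate keeps polarization high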
IDE cell inh cf: human IDE inhibitors in live cells, confirmation, fluorescence polarization, HEK cells, FAbetaB substrate; shares compounds with IDE cell inh; FAbetaB cleavage; inhibition, % at 5.59 µM; actives 51% (n = 1,200);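 active means mean inhibition across triplicate wells above the cutoff set by the earlier primary insulin-degrading enzyme screen, cut at about 16% in these data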;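 further: 0% = DMSO wells and 100% = 60 µM reference IDE inhibitor Ii1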
HEK cytotox: cytotoxicity in HEK cells, cytotoxicity control for IDE inhibitor project, cell-based, luminescence. shares compounds with IDE cell inh. HEK293 cytotoxicity, ATP luminescence. inhibition, % at 5.59 µM. actives 28% (n = 1,200); in the data active means inhibition above about 22%;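 further: 0% = vehicle wells and 100% = reference cytotoxic drug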
* = called active by the depositor; . = no result shown.

SMILES	procasp7 counter	IDE cell inh	TPT1 inhibitor	procasp3 activ	IDE cell activ	caTPT1 confirm	RNase T1 inh	IDE cell inh cf	HEK cytotox
C#CCOc1ccc(C2C3=C(CC(C)(C)CC3=O)N(CC(=O)O)C3=C2C(=O)CC(C)(C)C3)cc1OC	-16.8	0.1	4.2	-8.0	3.0	.	.	.	.
O=C(O)Cc1sc(N/N=C\c2ccncc2)nc1-c1ccccc1	-47.3	40.0*	51.6*	-23.2	-67.0	43.0*	50.6*	32.1*	10.2
COCCCN(C(=O)CCSc1ccc(F)cc1)c1c(N)n(Cc2ccccc2)c(=O)[nH]c1=O	0.1	5.2	2.0	4.3	3.5	.	.	.	.
CC[n+]1c(/C=C/C=C/N(C(C)=O)c2ccccc2)sc2cc(OC)ccc21	-23.4	40.5*	56.1*	-20.3	.	75.9*	81.0*	34.9*	63.5*
CCCN1CCc2c(sc(NC(=O)c3ccc(S(=O)(=O)N(C)c4ccccc4)cc3)c2C(N)=O)C1	-22.5	16.2*	106.8*	-1.2	-8.0	112.6*	115.0*	11.3	26.1*
CCc1c(C2(O)CCCCC2)[nH]c2ccc(C(F)(F)F)cc12	-7.8	-2.8	1.7	-5.2	8.6	.	.	.	.
CN(C(=O)c1cccc(NC(=O)Cc2ccc(NC(=O)C3CCN(C(=O)C4CCC4)CC3)cc2)c1)C1CCCCC1	.	.	.	.	3.8	.	.	.	.
Cc1nc(NCCCN2CCOCC2)c2cnn(-c3ccccc3)c2n1	.	.	.	.	2.7	.	.	.	.
O=C(CC1S/C(=N/N=C2CCCCCC2)NC1=O)Nc1ccc(Br)cc1F (stereo not drawn)	6.8	3.2	-1.9	4.8	4.9	.	.	.	.
O=C(O)c1ccccc1NC(=O)c1ccccc1Nc1ccccc1	-2.6	3.5	-5.4	6.3	6.9	.	.	.	.
CN(C)CCCN(C(=O)CCS(=O)(=O)c1ccccc1)c1nc2cc3c(cc2s1)OCO3	-6.3	-1.2	1.2	-5.5	-0.3	.	.	.	.
CC1=C/C(=C\C=C(C#N)C#N)N(C)c2ccccc21	-1.5	80.6*	34.0*	-1.3	-86.6	33.3*	43.1*	125.1*	22.8*
O=C1c2cccc3c(N4CCCCC4)ccc(c23)C(=O)N1c1cccc(O)c1	-9.3	124.4*	75.3*	-8.3	-139.9	52.4*	60.9*	152.9*	24.8*
COc1ccc(N=Cc2oc3ccc4ccccc4c3c2O)cc1	-8.6	18.4*	114.1*	-6.8	-27.5	71.0*	75.2*	29.2*	5.3
C=CCN1C(=O)c2cccc3c(N4CCCCC4)ccc(c23)C1=O	-10.9	21.7*	64.4*	-5.6	-74.5	41.4*	57.0*	84.9*	24.3*
CN(CC(=O)NCc1ccco1)CC(=O)Nc1cc(S(C)(=O)=O)ccc1Cl	.	.	.	.	-5.6	.	.	.	.
CC(OC(=O)CC1CC2CCC1C2)C(=O)Nc1ccc(N2CCOCC2)cc1 (stereo not drawn)	-3.5	8.0	-1.1	-3.2	4.4	.	.	.	.
CC(=O)c1sc(N/N=C\c2c(O)ccc3ccccc23)nc1C	-17.0	23.3*	117.1*	-6.9	-13.5	124.5*	119.5*	38.7*	38.5*
COc1ccc(C(CNC(=O)c2ccc(OC)c(S(=O)(=O)N3CCCC3)c2)N2CCCC2)cc1 (stereo not drawn)	3.2	-3.8	.	-3.6	3.0	.	.	.	.
CCOc1ccc(C(=O)C[n+]2ccc(C(=O)NCCO)cc2)cc1	-8.4	0.9	-1.7	-1.3	-1.1	.	.	.	.
COc1ccc(/C=C/C(=O)c2c(O)cc(C)oc2=O)c(OC)c1	-5.7	19.9*	133.7*	-13.9	-8.6	53.5*	74.8*	1.6	19.2
C=CCN1C(=O)c2cccc3c(Br)ccc(c23)C1=O	6.0	1.5	0.5	-4.2	2.3	.	.	.	.
COc1cc(/C=C2\SC(=Nc3ccccc3)NC2=O)cc(Cl)c1O	-18.5	134.2*	104.6*	-10.1	-112.3	114.1*	109.5*	150.0*	28.2*
Oc1ccc(/C=N/NC(=S)NCc2ccco2)cc1	-3.4	2.8	-0.9	3.9	-0.3	.	.	.	.
N#C/C(=C\c1ccc(O)c(O)c1)C(=O)Nc1ccccc1	-12.0	25.6*	33.3*	-5.9	-43.3	39.5*	48.2*	49.7*	9.6
SMILES	procasp7 counter	IDE cell inh	TPT1 inhibitor	procasp3 activ	IDE cell activ	caTPT1 confirm	RNase T1 inh	IDE cell inh cf	HEK cytotox
N#Cc1ccc(-c2cccnc2)nc1SCC(=O)c1ccccc1	2.8	23.4*	67.2*	-4.3	-40.8	66.1*	73.5*	41.7*	17.8
CC(=O)Nc1ccc(NC(=O)C(C)Oc2ccccc2C(=O)NCc2ccccc2)cc1 (stereo not drawn)	6.1	-2.5	.	4.9	4.7	.	.	.	.
O=C(Nc1nnc(SCc2cccnc2)s1)C1CC(=O)N(c2ccccc2)C1 (stereo not drawn)	-1.9	6.2	-0.3	3.1	1.6	.	.	.	.
Cc1ccccc1C(=O)NN1C(=O)CSC1=S	-4.6	3.9	4.4	0.5	2.2	.	.	.	.
N#C/C(=C\c1ccc(N2CCOCC2)o1)c1nc2ccccc2[nH]1	-5.3	20.0*	181.9*	-8.8	-150.7	158.2*	144.0*	25.9*	29.2*
O=C(NN1C(=O)C2C3C=CC(C4CC34)C2C1=O)c1ccc(Cl)c(Cl)c1 (stereo not drawn)	6.1	3.6	-0.9	0.4	4.4	.	.	.	.
CN1CCc2c(sc(NC(=O)c3ccc(S(=O)(=O)N4CCCCCC4)cc3)c2C(N)=O)C1	-3.0	24.6*	119.2*	-1.7	-17.6	125.5*	125.0*	4.3	19.1
CCN1/C(=C/c2ccc3cc(C)ccc3[n+]2CC)Sc2ccccc21	-144.7	90.7*	84.5*	-157.7	-57.6	97.2*	103.0*	135.9*	112.8*
C=CCn1c2ccccc2c(=O)c2cc(C#Cc3ccccn3)ccc21	-15.6	0.1	.	-12.1	6.9	.	.	.	.
CCC(C(=O)NC(C)(C)C)N(Cc1ccco1)C(=O)CNS(=O)(=O)c1ccc(OC)cc1 (stereo not drawn)	0.5	-3.2	-3.9	0.7	4.3	.	.	.	.
